Three compounds from ChEMBL document CHEMBL3244285, “Hypotensive phospholipids. Some stable analogues of Darmstoff” (J Med Chem, 1978) can be followed below.

Calls of active or inactive are those of the source. The calls are words filed in the database; no cut-off is given here.

In series [1] the test system is Rattus norvegicus. Nature of the series: Toxicity in awake normotensive rat assessed as heart rate at 1 mg/100 g, iv measured within 2 mins (reference value: 450 +/- 57/min). It counts as organism-based. The conditions noted are these: in vivo.
In series [2] the test system is Rattus norvegicus. Nature of the series: Hypotensive activity in awake normotensive rat assessed as mean blood pressure at 1 mg/100 g, iv measured within 2 mins (reference value: 130 +/- 6.9 mmHg). The series is classed as functional.
Series [3] has as its system Rattus norvegicus. In words: Toxicity in awake normotensive rat assessed as decrease in heart rate at 1 mg/100 g, iv measured for 10 mins. The series is classed as organism-based. To be noted: in vivo. A digest of the protocol:
(§1)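 Chronically catheterized, unrestrained normotensive rats received iv drug in 0.9% NaCl through the venous catheter. Heart rate was followed continuously on chart records from the arterial strain-gauge trace, from the moment of injection for at least 10 min.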

The test system of series [4] is Rattus norvegicus. Nature of the series: Toxicity in awake normotensive rat assessed as decrease in heart rate at 1 mg/100 g, iv measured within 2 mins in presence of beta-adrenergic inhibitor propranolol. It counts as organism-based. The conditions noted are these: in vivo.
Series [5] deals with Rattus norvegicus. In words: Hypotensive activity in awake normotensive rat assessed as decrease in mean blood pressure at 1 mg/100 g, iv measured within 2 mins in presence of beta-adrenergic inhibitor propranolol. It counts as functional, organism-based.
Series [6] in a line: Stability of the compound in 0.9% sodium chloride solution at 5 degC measured after 72 hrs. It counts as physicochemical. A digest of the protocol: (§2)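 Solution stability was tested by storing drug solutions in 0.9% NaCl at 5 °C. At the stated storage times the stored solutions were given iv to catheterized, unrestrained normotensive rats, and blood pressure and heart-rate responses were re-measured by arterial strain gauge.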

Series [7] has as its system Rattus norvegicus. Nature of the series: Toxicity in awake normotensive rat assessed as heart rate at 1 mg/100 g, iv measured within 2 mins (reference value: 430 +/- 40/min). The series is classed as organism-based. To be noted: in vivo.
Series [8] deals with Rattus norvegicus. In words: Hypotensive activity in awake normotensive rat assessed as mean blood pressure at 1 mg/100 g, iv measured within 2 mins (reference value: 115 +/- 17 mmHg). It counts as functional.
The nature of series [9]: Stability of the compound in 0.9% sodium chloride solution at 5 degC measured after 24 hrs. The series is classed as physicochemical. Summed up:
as §2

Series [10] concerns Rattus norvegicus. In words: Toxicity in awake normotensive rat assessed as heart rate at 1 mg/100 g, iv measured within 2 mins (reference value: 430 +/- 50/min). To be noted: in vivo. It counts as organism-based.
Series [11] concerns Rattus norvegicus. Nature of the series: Toxicity in awake normotensive rat assessed as heart rate at 2 mg/100 g, iv measured within 2 mins (reference value: 420/min). To be noted: in vivo. The series is classed as organism-based.
The test system of series [12] is Rattus norvegicus. Nature of the series: Toxicity in awake normotensive rat assessed as cardiac arrest at 4 mg/100 g, iv measured within 2 mins. It counts as organism-based. To be noted: in vivo.
Series [13] has as its system Rattus norvegicus. Nature of the series: Hypotensive activity in awake normotensive rat assessed as mean blood pressure at 1 mg/100 g, iv measured within 2 mins (reference value: 125 +/- 16 mmHg). The series is classed as functional.
In series [14] the test system is Rattus norvegicus. In words: Hypotensive activity in awake normotensive rat assessed as mean blood pressure at 2 mg/100 g, iv measured within 2 mins (reference value: 125 mmHg). It counts as functional.
The test system of series [15] is Rattus norvegicus. In words: Toxicity in awake normotensive rat assessed as decrease in heart rate at 2 mg/100 g, iv measured for 10 mins. It counts as organism-based. To be noted: in vivo. A digest of the protocol: as §1
Series [16] has as its system Rattus norvegicus. Nature of the series: Toxicity in awake normotensive rat assessed as decrease in heart rate at 2 mg/100 g, iv measured within 2 mins in presence of beta-adrenergic inhibitor propranolol. It counts as organism-based. To be noted: in vivo.
The test system of series [17] is Rattus norvegicus. Nature of the series: Hypotensive activity in awake normotensive rat assessed as decrease in mean blood pressure at 2 mg/100 g, iv measured within 2 mins in presence of beta-adrenergic inhibitor propranolol. It counts as functional, organism-based.
Series [18] is filed under the species Rattus norvegicus. In words: Hypotensive activity in spontaneous hypertensive rat model measured after 48 hrs. It counts as functional, organism-based.
For series [19], the species on record is Rattus norvegicus. Nature of the series: Toxicity in spontaneous hypertensive rat model assessed as bradycardia measured after 48 hrs. The series is classed as organism-based. The conditions noted are these: in vivo.
Series [20] can be described thus: Stability of the compound in 0.9% sodium chloride solution at 5 degC measured within 1 hr. The series is classed as physicochemical. A digest of the protocol: as §2

Consider `CCCCCCCCCCCCCCCC1CCC(COP(=O)([O-])O)C1.[Na+]` (stereo unspecified), for which the heart rate in the series on Rattus norvegicus [1] was determined as 375 beats/min. Further, the Activity in the series on Rattus norvegicus [2] is on record as 120 mmHg; with Rattus norvegicus [3], “Toxic”; in the series with Rattus norvegicus [4], “Toxic”. Moreover, in the series with Rattus norvegicus [5], the result was Active. Besides, the Stability entry in [6] is given as “Stable”.

Consider `CCCCCCCCCCCCCCCC1CCC(COP(=O)([O-])O)O1.[Na+]` (stereo unspecified), for which the heart rate in the series with Rattus norvegicus [7] is 350 beats/min. The Activity is reported as 100 mmHg in the series with Rattus norvegicus [8], “Toxic” with Rattus norvegicus [3] and “Toxic” with Rattus norvegicus [4]. The result with Rattus norvegicus [5] was Active. In addition, the Stability entry in series [9] is reported as “Stable”.

With `CCCCCCCCCCCCCCCC1OCC(COP(=O)([O-])O)O1.[Na+]` (stereo unspecified), the heart rate was 310 beats/min in the series with Rattus norvegicus [10] and 250 beats/min in the series with Rattus norvegicus [11]. The Activity result with Rattus norvegicus [12] was “Toxic”; in the series on Rattus norvegicus [13], 100 mmHg; in the series on Rattus norvegicus [14], 100 mmHg; in the series on Rattus norvegicus [3] it was “Toxic”; in the series with Rattus norvegicus [15], “Toxic”; in the series on Rattus norvegicus [4], “Toxic”. The Activity result in the series with Rattus norvegicus [16] and in the series filed under Rattus norvegicus [19] was “Toxic” in each case. The outcome in the series on Rattus norvegicus [5], with Rattus norvegicus [17] and in the series filed under Rattus norvegicus [18] was Active. The Stability result in series [20] is on record as “Unstable”.
